The values below come from the RNAGym collection of RNA variant scans (doi:10.1126/science.aae0568).

Variants at the floor of the assay were thinned out.

B1: tRNA (parent)
chain: GUUCCGUUGGCGUAAUGGUAACGCGUCUCCCUCCUAAGGAGAAGACUGCGGGUUCGAGUCCCGUACGGAACG

The variants in the data set derive from B1. Kind of data set: yeast fitness relative to wild type (ratio to wild type); higher = fitter; tRNA-Arg(CCU), competitive growth, 37 C, YPD. In outline: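 Changes in genotype frequencies gave Darwinian fitness relative to wild type. Frequencies were read by 100-nucleotide paired-end sequencing of gene amplicons before and after pooled Saccharomyces cerevisiae strains, carrying tRNA-Arg(CCU) gene variants at the native locus, were competed in YPD at 37°C for 24 hours in six replicates. A genotype was kept only with ≥ 100 starting reads, and estimates < 0.5 were set to 0.5.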
As for U28A C29G, the yeast fitness stood at 0.558.
As for C29G A37G G51A C55A, the yeast fitness is at most 0.5.
Regarding C29A G44A A70G, the yeast fitness turned out to be 0.804.
U28C G63A A70G: the yeast fitness was 0.685.
In the case of U28A G56C G67U, the yeast fitness came out at 0.525.
As to C29G A40C A42C A65C, the yeast fitness came to 0.565.
As to U28C A42C C55U G68C, the yeast fitness is at most 0.5.
As for U28A A65G, the yeast fitness was 0.791.
On to U28A A65U, for which the yeast fitness was determined as 0.642.
On to U28A U35G C62A, for which the yeast fitness was at most 0.5.
U28C G68C: the yeast fitness was 0.884.
Then C29A C60A, with 0.616; and C29G C30U C46U G48A G56A C61U C62G, with at most 0.5.
As to U28A C31A A36C A45G G48C, the yeast fitness is 0.619.
With C29A U35C A45C C49U, the yeast fitness is at most 0.5.
Then C29A A37U A65U, with at most 0.5.
For the variant U28C A45U G48C, the yeast fitness turned out to be 0.638.
Then U28G A45C, with 0.655.
Consider U28G C60G, for which the yeast fitness was 0.603.
Take U28C A37C A40U C55U: the yeast fitness turned out to be 0.525.
For C29A A42U U64C A69C, the yeast fitness is at most 0.5.
Regarding U28G A57C, the yeast fitness was 0.587.
As to C29A C33G A45C, the yeast fitness was 0.543.
With C29A C46U the figure was 0.724.
Take U28C C33G G38A U54C U64G: the yeast fitness was at most 0.5.
Regarding U28C C66A, the yeast fitness came to 0.689.
For the variant U28A G52C, the yeast fitness was at most 0.5.
With U28G C33G C49U G68C A69U the figure was at most 0.5; with U28G C61A, 0.561; with U28A C31A A42C A45U G48A G51A U64A, at most 0.5.
As to C29G A40U G44A, the yeast fitness is at most 0.5.
On to U28C A43C C46A G48C, for which the yeast fitness is at most 0.5.
With U28A C31G C55A G68C the figure was at most 0.5; with C29A U35C A45U C60G G63C, 0.538; with C29A C55U G63C U64C, at most 0.5.
As to C29G A37U C46U, the yeast fitness is at most 0.5.
In the case of C29A C49A A70G, the yeast fitness was at most 0.5.
Consider U28G U54G A65C G67A, for which the yeast fitness was at most 0.5.
As for U28C A57U A65U, the yeast fitness was at most 0.5.
With U28A G41A G56A C62U the figure was at most 0.5; with U28G A42C A57C, 0.627.
Regarding C29A A36U G50C C55G C61G, the yeast fitness is at most 0.5.
On to U28A C60G C66G A69G, for which the yeast fitness was at most 0.5.
For the variant U28G C29A C66U, the yeast fitness is at most 0.5.
Turning to C29A A37G, the yeast fitness amounted to 0.545.
Turning to C29A C30A G50A, the yeast fitness was at most 0.5.
With U28A G51C A57C the figure was 0.53.
For U28G C46G C49U, the yeast fitness was at most 0.5.
As to U28G U32A A43C, the yeast fitness was at most 0.5.
In the case of U28A C55G, the yeast fitness came out at 0.537.
Then U28A C55U, with 0.739; and U28A C55A, with 0.52.
As to U28C G48A C60A C62U, the yeast fitness is at most 0.5.
On to U28C C33G C66A, for which the yeast fitness was 0.616.
Turning to U28G A36G, the yeast fitness stood at 0.712.
Regarding C29A A36U A40U C55U G56A U59C, the yeast fitness is at most 0.5.
In the case of U28G A43G, the yeast fitness is 0.643.
For the variant U28C G39C, the yeast fitness is 0.578.
With C29G A40U C66U the figure was at most 0.5; with C29G A36G C55U, at most 0.5.
Then U28A A69C, with 0.88.
As for C29G C30U, the yeast fitness came out at 0.632.
As to U28A C29G C31U G68A, the yeast fitness came to 0.547.
Turning to C29G C30A C49U, the yeast fitness was at most 0.5.
For U28A G56C, the yeast fitness was at most 0.5.
For U28A G51A A57U, the yeast fitness was found to be 0.598.
For U28A C29G G51A G56A G67C, the yeast fitness stood at 0.585.
As to C29G C30U A65G, the yeast fitness was at most 0.5.
For U28C A70C, the yeast fitness came to 0.878.
With U28A C29G C33U C34G A42U the figure was 0.536; with U28A C29G A36C, 0.516; with U28C C33G A40G G51C C61U A65U, at most 0.5.
For the variant C29A U35A, the yeast fitness came out at 0.672.
Then C29A U35G, with at most 0.5.
Regarding C29A A43C, the yeast fitness is 0.748.
With U28C U64C the figure was 0.877.
With U28C C33A A42C A45U A69C, the yeast fitness was determined as 0.622.
For C29A A37U A43C, the yeast fitness stood at 0.733.
Then U28C G41C, with 0.712; and U28C G41A, with 0.783; and U28G C46G C49U A69C, with at most 0.5.
On to C29A A65U, for which the yeast fitness came to 0.626.
Regarding C29A A65G, the yeast fitness is 0.667.
For U28C A40U, the yeast fitness stood at 1.01.
Take U28C A40C: the yeast fitness came to 0.902.
As to C29A C30G G38U, the yeast fitness was at most 0.5.
U28A C34G: the yeast fitness stood at 0.707.
Then C29G C30G C49A G56C C61U, with 0.982; and C29A C49G C55U, with at most 0.5.
Then U28G A65C, with 0.669; and U28C C29A, with 0.703.
Then U28C C29G, with 0.566; and U28C C46A, with 0.992.
Regarding U28C C46G, the yeast fitness turned out to be 1.08.
With U28G C29G G41A, the yeast fitness is at most 0.5.
For the variant C29A A45C G48C C49G, the yeast fitness is at most 0.5.
As for C29A U35A G56A, the yeast fitness amounted to 0.741.
On to U28C G52A C61U, for which the yeast fitness turned out to be 0.698.
On to U28C C34G A40G A43G C46G G52A C55U, for which the yeast fitness worked out at 0.613.
With C29G A37C G63A A65G the figure was at most 0.5; with C29A C55U A69U, at most 0.5.
Take U28G A69U: the yeast fitness came to 0.789.
C29A C31A A40U C49U: the yeast fitness is at most 0.5.
Then U28G G41C C55G A70U, with at most 0.5; and U28A A42G U64A, with at most 0.5.
Then C29G A57C C66G, with at most 0.5.
Consider U28C A40G G52C, for which the yeast fitness is at most 0.5.
Consider C29G A37C A42U A57G G67A, for which the yeast fitness is at most 0.5.
For the variant C29G C30U G41C C66G G68A, the yeast fitness is at most 0.5.
As to C29A C49A C62A C66U, the yeast fitness is at most 0.5.
Turning to C29G A69G, the yeast fitness is at most 0.5.
As to C29G C30U G58A, the yeast fitness worked out at 0.608.
Take U28C A57G: the yeast fitness came out at 0.896.
With U28C C29G C62U, the yeast fitness was at most 0.5.
With C29A C30U the figure was 0.689; with U28G C31G A45U C46G G58A, 0.529; with U28C A37U A57C A69U A70C, at most 0.5.
Regarding C29A A65U G67A, the yeast fitness is 0.5.
For the variant C29A C34U A36U, the yeast fitness is 0.568.
Then C29A U47C, with 0.713; and U28G C31A C61U, with at most 0.5; and C29A U32C A42U A69U, with at most 0.5.
On to U28C A43C G67C, for which the yeast fitness came out at 0.528.
Then U28C G38A A40C A45G G48A, with at most 0.5; and U28G A36G G51A, with at most 0.5.
Consider U28G C29A G52C A57U, for which the yeast fitness was at most 0.5.
As for U28C A42C A43C C55G A57G, the yeast fitness is at most 0.5.
Regarding U28C A37C U47C, the yeast fitness was 0.697.
Regarding C29A A40U A45C C46A C49A A57G, the yeast fitness is at most 0.5.
On to U28A G48C A70C, for which the yeast fitness is at most 0.5.
Turning to U28A A57U, the yeast fitness worked out at 0.598.
On to C29A A37U G38C A40C A43C C46U, for which the yeast fitness came to 0.599.
For the variant U28A C31A A42C A45U G51A A65U, the yeast fitness is at most 0.5.
For U28A G39A U64G, the yeast fitness was at most 0.5.
Turning to U28A C34U A57G C66U, the yeast fitness is at most 0.5.
With C29A C33G U35C C49U A57C C60A, the yeast fitness was 0.644.
Turning to C29A C33U G67A, the yeast fitness is at most 0.5.
With U28C A36C G67C, the yeast fitness was 0.539.
In the case of U28A U35C A37C U64A G67A, the yeast fitness is at most 0.5.
Then U28C A37C G56A U59C, with at most 0.5.
For the variant U28G A40U U59C, the yeast fitness came out at 0.576.
Turning to U28A G44A G68A, the yeast fitness came out at 0.544.
Then U28C G39C G44C G58A, with at most 0.5; and C29G A43G U64C, with at most 0.5; and C29G A36U A65U, with at most 0.5.
On to C29G A37G A70G, for which the yeast fitness came to 0.562.
In the case of U28C C61U A69U, the yeast fitness amounted to 0.727.
As to U28C G58C C62G A70U, the yeast fitness was at most 0.5.
Take C29A C34G A42C C49G G68A: the yeast fitness was at most 0.5.
Then U28G C34A U35C, with at most 0.5; and U28A C30U A69C, with 0.57; and C29G A40C A57C, with 0.551.
In the case of U28C C61G, the yeast fitness came out at 0.583.
With C29A A36C G51A U53C U64C A65U the figure was at most 0.5; with C29A A37G C49A U64C G68A, at most 0.5.
With C29A G39A C49A C66G the figure was at most 0.5; with U28A C46U A70G, 0.634; with C29A C66U, 0.627.
Turning to U28A C29G C31U A69U, the yeast fitness was at most 0.5.
Consider U28A C29G C33U C34G A42U G58A, for which the yeast fitness was at most 0.5.
As for U28G C33A A45C, the yeast fitness is at most 0.5.
In the case of C29A A36U, the yeast fitness is at most 0.5.
With C29G A37U, the yeast fitness worked out at 0.566.
For C29G A65U A70G, the yeast fitness was 0.506.
U28A C55G A70G: the yeast fitness was at most 0.5.
For U28A C29G C33U C34G C62A A69G, the yeast fitness was at most 0.5.
For the variant C29A G41A A43C C49U, the yeast fitness was at most 0.5.
